{"source": "paper PMC3034256", "about": "(Chemistry & biology, 2011)", "test_system": "transduced bone marrow LDMNCs (MIEG3, wild-type SHP2, SHP2/E76K)", "assay": "Methylcellulose colony assay, GM-CSF-stimulated monocytic differentiation", "format": "cell-based", "settings": "2 µM, GM-CSF 1 ng/mL, 7 days, all cell types", "method_in_brief": "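Transduced, EGFP-sorted bone marrow low-density mononuclear cells were plated at 8000 cells/mL in 0.9% methylcellulose medium (IMDM, 2 mM glutamine, 80 µM β-mercaptoethanol, 30% FBS) with GM-CSF 1 ng/mL, ± 2 µM test compound. Cultures were kept at 37 °C, 5% CO2 for 7 days. Total colonies and CFU-GM vs CFU-M morphology were scored by light microscopy; n=2.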"}
{"smiles": "C=C/C(=C/C(=O)C[C@H](C)C[C@@H](C)CC[C@H](O)[C@H](C)C(=O)C[C@@H](O)[C@H](C)[C@@H](C)OC(=O)C[C@@H](O)C1=C(C)C(=O)OC1=O)CC", "note": "[TTN, tautomycetin]", "values": [{"measurement": "effect on development of CFU-M", "result": "reduced in all cells types"}]}
